# Measured values: BindingDB's records for doi:10.1021/jm950541c (Georgia Institute of Technology, 1996)
# pKi: −log10 of the molar value.
# Molecular target: T1, Calpain-2 catalytic subunit (Homo sapiens, UniProt P17655)
# T1 sequence (P17655 whole entry): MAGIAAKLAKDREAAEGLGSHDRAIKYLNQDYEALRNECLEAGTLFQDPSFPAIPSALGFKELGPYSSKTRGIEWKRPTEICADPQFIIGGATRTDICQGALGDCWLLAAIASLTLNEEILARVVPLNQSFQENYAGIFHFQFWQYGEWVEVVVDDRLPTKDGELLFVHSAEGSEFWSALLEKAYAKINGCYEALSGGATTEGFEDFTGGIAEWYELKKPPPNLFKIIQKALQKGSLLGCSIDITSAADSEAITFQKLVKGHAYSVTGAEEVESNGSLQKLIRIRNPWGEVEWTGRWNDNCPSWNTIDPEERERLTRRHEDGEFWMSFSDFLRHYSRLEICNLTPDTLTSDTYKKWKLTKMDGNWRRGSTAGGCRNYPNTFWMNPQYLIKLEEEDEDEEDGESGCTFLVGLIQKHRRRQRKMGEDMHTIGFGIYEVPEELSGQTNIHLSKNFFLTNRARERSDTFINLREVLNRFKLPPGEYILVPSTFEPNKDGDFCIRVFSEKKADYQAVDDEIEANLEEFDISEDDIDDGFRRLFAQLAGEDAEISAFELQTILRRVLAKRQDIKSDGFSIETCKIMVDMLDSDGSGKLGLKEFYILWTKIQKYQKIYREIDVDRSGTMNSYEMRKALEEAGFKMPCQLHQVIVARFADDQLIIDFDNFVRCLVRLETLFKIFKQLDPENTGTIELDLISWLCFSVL
# Experiment: Compound was evaluated for the inhibition of Cysteine protease Calpain 2
# Summary of the method: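 Calpain assay in 25 mM Tris, pH 8.0, with 10 mM CaCl₂ and 5% DMSO. Suc-Leu-AMC hydrolysis was read as initial velocity (t = 30-60 s) after a 30 s delay, at room temperature. Five or more inhibitor concentrations (not above 2 × K_obs) were used at two fixed substrate levels. Ki came from Dixon plots (1/v vs I) averaged over triplicates.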
row,pKi,Compound
1,6.92,"CCC(NC(=O)C(CC(C)C)NC(=O)OCc1ccccc1)C(=O)C(=O)NCC(O)c1cccc(Oc2ccc(Cl)c(Cl)c2)c1 (stereo not given) [[1-(1-{2-[3-(3,4-Dichloro-phenoxy)-phenyl]-2-hydroxy-ethylaminooxalyl}-propylcarbamoyl)-3-methyl-butyl]-carbamic acid benzyl ester]"
2,7.08,CCC(NC(=O)C(CC(C)C)NC(=O)OCc1ccccc1)C(=O)C(=O)NC (stereo not given) [[3-Methyl-1-(1-methylaminooxalyl-propylcarbamoyl)-butyl]-carbamic acid benzyl ester]
3,6.55,"CCC(NC(=O)C(CC(C)C)NC(=O)OCc1ccccc1)C(=O)C(=O)NCCNC(=O)CCCC[C@@H]1SC[C@@H]2NC(=O)N[C@@H]21 (stereo partly drawn) [[3-Methyl-1-(1-{2-[5-((3aR,6S,6aS)-2-oxo-hexahydro-thieno[3,4-d]imidazol-6-yl)-pentanoylamino]-ethylaminooxalyl}-propylcarbamoyl)-butyl]-carbamic acid benzyl ester]"
4,6.80,"CCOC(CNC(=O)C(=O)C(CC)NC(=O)C(CC(C)C)NC(=O)OCc1ccccc1)OCC (stereo not given) [{1-[1-(2,2-Diethoxy-ethylaminooxalyl)-propylcarbamoyl]-3-methyl-butyl}-carbamic acid benzyl ester]"
5,7.00,"CCC(NC(=O)C(CC(C)C)NC(=O)OCc1ccccc1)C(=O)C(=O)NCC(OC)OC (stereo not given) [{1-[1-(2,2-Dimethoxy-ethylaminooxalyl)-propylcarbamoyl]-3-methyl-butyl}-carbamic acid benzyl ester]"
6,6.77,CCC(NC(=O)C(CC(C)C)NC(=O)OCc1ccccc1)C(=O)C(=O)NCC(O)c1cccc2ccccc12 (stereo not given) [{1-[1-(2-Hydroxy-2-naphthalen-1-yl-ethylaminooxalyl)-propylcarbamoyl]-3-methyl-butyl}-carbamic acid benzyl ester]
7,6.96,CCC(NC(=O)C(CC(C)C)NC(=O)OCc1ccccc1)C(=O)C(=O)NCC(O)c1ccc2ccccc2c1 (stereo not given) [{1-[1-(2-Hydroxy-2-naphthalen-2-yl-ethylaminooxalyl)-propylcarbamoyl]-3-methyl-butyl}-carbamic acid benzyl ester]
8,6.70,CCC(NC(=O)C(CC(C)C)NC(=O)OCc1ccccc1)C(=O)C(=O)NCC(O)c1c(F)c(F)c(F)c(F)c1F (stereo not given) [{1-[1-(2-Hydroxy-2-pentafluorophenyl-ethylaminooxalyl)-propylcarbamoyl]-3-methyl-butyl}-carbamic acid benzyl ester]
9,4.96,CCCC(NC(=O)C(CC(C)C)NC(=O)OCc1ccccc1)C(=O)C(=O)NCC(O)c1ccccc1 (stereo not given) [{1-[1-(2-Hydroxy-2-phenyl-ethylaminooxalyl)-butylcarbamoyl]-3-methyl-butyl}-carbamic acid benzyl ester]
10,7.82,CCC(NC(=O)C(CC(C)C)NC(=O)OCc1ccccc1)C(=O)C(=O)NCC(O)c1ccccc1 (stereo not given) [{1-[1-(2-Hydroxy-2-phenyl-ethylaminooxalyl)-propylcarbamoyl]-3-methyl-butyl}-carbamic acid benzyl ester]
11,7.11,CCC(NC(=O)C(CC(C)C)NC(=O)OCc1ccccc1)C(=O)C(=O)NCCO (stereo not given) [{1-[1-(2-Hydroxy-ethylaminooxalyl)-propylcarbamoyl]-3-methyl-butyl}-carbamic acid benzyl ester]
12,7.66,"CCC(NC(=O)C(CC(C)C)NC(=O)OCc1ccccc1)C(=O)C(=O)NCc1cc(OC)cc(OC)c1 (stereo not given) [{1-[1-(3,5-Dimethoxy-benzylaminooxalyl)-propylcarbamoyl]-3-methyl-butyl}-carbamic acid benzyl ester]"
13,7.17,CCC(NC(=O)C(CC(C)C)NC(=O)OCc1ccccc1)C(=O)C(=O)NCCCn1ccnc1 (stereo not given) [{1-[1-(3-Imidazol-1-yl-propylaminooxalyl)-propylcarbamoyl]-3-methyl-butyl}-carbamic acid benzyl ester]
14,7.16,"CCC(NC(=O)C(CC(C)C)NC(=O)OCc1ccccc1)C(=O)C(=O)NCC1(C)CC(O)CC(C)(C)C1 (stereo not given) [{1-[1-(5-Hydroxy-1,3,3-trimethyl-cyclohexylmethyl)-aminooxalyl]-propylcarbamoyl}-3-methyl-butyl)-carbamic acid benzyl ester]"
15,7.29,CCC(NC(=O)C(CC(C)C)NC(=O)OCc1ccccc1)C(=O)C(=O)NCCCCCO (stereo not given) [{1-[1-(5-Hydroxy-pentylaminooxalyl)-propylcarbamoyl]-3-methyl-butyl}-carbamic acid benzyl ester]
16,7.48,CCC(NC(=O)C(CC(C)C)NC(=O)OCc1ccccc1)C(=O)C(=O)NCc1ccco1 (stereo not given) [{1-[1-(Furan-2-ylmethyl)-aminooxalyl]-propylcarbamoyl}-3-methyl-butyl)-carbamic acid benzyl ester]
17,6.82,CCC(NC(=O)C(CC(C)C)NC(=O)OCc1ccccc1)C(=O)C(=O)NCc1nccc2ccccc12 (stereo not given) [{1-[1-(Isoquinolin-1-ylmethyl)-aminooxalyl]-propylcarbamoyl}-3-methyl-butyl)-carbamic acid benzyl ester]
18,6.46,CC(C)CC(NC(=O)OCc1ccccc1)C(=O)NC(Cc1ccccc1)C(=O)C(=O)NCC(O)c1c(F)c(F)c(F)c(F)c1F (stereo not given) [{1-[1-Benzyl-2-(2-hydroxy-2-pentafluorophenyl-ethylcarbamoyl)-2-oxo-ethylcarbamoyl]-3-methyl-butyl}-carbamic acid benzyl ester]
19,7.30,CC(C)CC(NC(=O)OCc1ccccc1)C(=O)NC(Cc1ccccc1)C(=O)C(=O)NCC(O)c1ccccc1 (stereo not given) [{1-[1-Benzyl-2-(2-hydroxy-2-phenyl-ethylcarbamoyl)-2-oxo-ethylcarbamoyl]-3-methyl-butyl}-carbamic acid benzyl ester]
20,6.48,CC(C)CC(NC(=O)OCc1ccccc1)C(=O)NC(Cc1ccccc1)C(=O)C(=O)NCCCN1CCOCC1 (stereo not given) [{1-[1-Benzyl-2-(3-morpholin-4-yl-propylcarbamoyl)-2-oxo-ethylcarbamoyl]-3-methyl-butyl}-carbamic acid benzyl ester]
21,5.34,"CCC(NC(=O)C(CC(C)C)NC(=O)OCc1ccccc1)C(=O)C(=O)NCc1nc2c(c(=O)n(C)c(=O)n2C)n1C (stereo not given) [{3-Methyl-1-[1-(1,3,7-trimethyl-2,6-dioxo-2,3,6,7-tetrahydro-1H-purin-8-ylmethyl)-aminooxalyl]-propylcarbamoyl}-butyl)-carbamic acid benzyl ester]"
22,6.33,CCC(NC(=O)C(CC(C)C)NC(=O)OCc1ccccc1)C(=O)C(=O)NCCc1ccccn1 (stereo not given) [{3-Methyl-1-[1-(2-pyridin-2-yl-ethylaminooxalyl)-propylcarbamoyl]-butyl}-carbamic acid benzyl ester]
23,7.00,CCCC(NC(=O)C(CC(C)C)NC(=O)OCc1ccccc1)C(=O)C(=O)NCCCN1CCOCC1 (stereo not given) [{3-Methyl-1-[1-(3-morpholin-4-yl-propylaminooxalyl)-butylcarbamoyl]-butyl}-carbamic acid benzyl ester]
24,7.77,CCC(NC(=O)C(CC(C)C)NC(=O)OCc1ccccc1)C(=O)C(=O)NCc1ccccn1 (stereo not given) [{3-Methyl-1-[1-(pyridin-2-ylmethyl)-aminooxalyl]-propylcarbamoyl}-butyl)-carbamic acid benzyl ester]
25,6.96,CCC(NC(=O)C(CC(C)C)NC(=O)OCc1ccccc1)C(=O)C(=O)NCc1ccncc1 (stereo not given) [{3-Methyl-1-[1-(pyridin-4-ylmethyl)-aminooxalyl]-propylcarbamoyl}-butyl)-carbamic acid benzyl ester]
